Results of several laboratories.
Each line is one published result; the experiments were not run side by side.
Target: Mitogen-activated protein kinase kinase kinase 11 (MAP3K11, Homo sapiens, UniProt Q16584)

For `O=C(c1ccc(Nc2nccc(-c3cc4ccccc4s3)n2)cc1)N1CCC(N2CCCC2)CC1`, the remaining binding was 57% (binding, competition with immobilised ligand; 1 µM).
`COc1cnc(Nc2cccc(S(N)(=O)=O)c2)nc1N1CCN(c2ccccc2)C(=O)C1` gave a remaining binding of 100% (binding, competition with immobilised ligand; 1 µM).
With `O=C(Nc1ccc(Oc2ccc(F)cc2)cc1)N1CCc2ncccc2[C@H]1c1ccc(F)cc1` the remaining binding was 78% (cell-free assay, competition with immobilised ligand; 1 µM).
`O=C(c1ccc(Nc2ncc(Cl)c(-c3ccc(Cl)s3)n2)cc1)N1CCC(N2CCCC2)CC1` has a remaining binding of 13% (binding, competition with immobilised ligand; 1 µM).
`O=c1nc(-c2ccccn2)sc2ccccc12` gave a remaining binding of 100% (binding, competition with immobilised ligand; 1 µM).
For `c1cnn2ncc(-c3ccnc(N4CCC45COC5)n3)c2c1`, the remaining binding was 100% (binding; 1 µM).
`O=C(NCc1ncc(C(F)(F)F)cc1Cl)c1ccc2c(c1)C1(CCS(=O)(=O)CC1)[C@H](C1CC1)N2S(=O)(=O)c1ccc(F)cc1` has a remaining binding of 100% (cell-free assay, competition with immobilised ligand; 1 µM).
For `COc1ccnn2ncc(-c3ccnc(N(C)C)n3)c12`, the remaining binding was 100% (binding; 1 µM).
With `C[C@@]1(Cc2ccc(C#N)cc2)C(=O)N(c2cc(Cl)cc(Cl)c2)c2ncc(C(=O)NC3(c4nc(C5CCC5)no4)CC3)n21` the remaining binding was 100% (cell-free assay, competition with immobilised ligand; 1 µM).
`N[C@@H]1CCN(c2nccc(-c3cnn4ncccc34)n2)C1` gave a remaining binding of 99% (binding; 1 µM).
`O=C(NCC1CCOCC1)c1n[nH]cc1NC(=O)c1c(F)cccc1F` gave a remaining binding of 100% (binding, competition with immobilised ligand; 1 µM).
`COc1ncc2cc3ccccc3nc2c1C#N` has a remaining binding of 86% (cell-free assay, competition with immobilised ligand; 5 µM).
With `Nc1ncc2c(n1)-c1c([nH]c3ccc(C#CC4CC4)cc13)CCCC2` the remaining binding was 97% (binding, competition with immobilised ligand; 1 µM).
The remaining binding of `CCCOc1ccc([C@H]2[C@H](C(=O)O)[C@@H](c3ccc4c(c3)OCO4)CN2CC(=O)Nc2c(CC)cccc2CC)cc1` is reported as 100% (cell-free assay, competition with immobilised ligand; 1 µM).
With `CN(CCCC(F)(F)F)c1nccc(-c2cnn3ncccc23)n1` the remaining binding was 75% (binding; 1 µM).
`CNC(=O)[C@@H]1CC[C@@H](n2c(-c3ccc4cnccc4c3)nc3ccc(C(=O)NCc4cccc(C(N)=O)c4)cc32)C1` has a remaining binding of 100% (binding, competition with immobilised ligand; 1 µM).
With `CN(c1nccc(-c2cnn3ncccc23)n1)C1CC1` the remaining binding was 100% (binding; 1 µM).
`C[C@H](c1cccc(C#N)c1)n1cc(Cl)cc(C(N)=O)c1=N` gave a remaining binding of 100% (cell-free assay, competition with immobilised ligand; 1 µM).
For `CC1CCCN1c1nccc(-c2cnn3ncccc23)n1` (centres unmarked), the remaining binding was 100% (binding; 1 µM).
With `O=C(NCCCN1CCOCC1)c1ccc(Nc2nccc(-c3cc4ccccc4s3)n2)cc1` the remaining binding was 39% (binding, competition with immobilised ligand; 1 µM).
